# Assays:
# Detroit 551 [1] = assay: Selectivity index, ratio of IC50 for human Detroit 551 cells to IC50 for human PC3 cells; assay type: functional
# [2] = biological target: T1, DNA topoisomerase 1 (Homo sapiens) (UniProt P11387); assay: Inhibition of human topoisomerase 1 assessed as decrease in pBR322 mobility on agarose gel at 10 uM by electrophoresis
# T1 sequence (whole entry): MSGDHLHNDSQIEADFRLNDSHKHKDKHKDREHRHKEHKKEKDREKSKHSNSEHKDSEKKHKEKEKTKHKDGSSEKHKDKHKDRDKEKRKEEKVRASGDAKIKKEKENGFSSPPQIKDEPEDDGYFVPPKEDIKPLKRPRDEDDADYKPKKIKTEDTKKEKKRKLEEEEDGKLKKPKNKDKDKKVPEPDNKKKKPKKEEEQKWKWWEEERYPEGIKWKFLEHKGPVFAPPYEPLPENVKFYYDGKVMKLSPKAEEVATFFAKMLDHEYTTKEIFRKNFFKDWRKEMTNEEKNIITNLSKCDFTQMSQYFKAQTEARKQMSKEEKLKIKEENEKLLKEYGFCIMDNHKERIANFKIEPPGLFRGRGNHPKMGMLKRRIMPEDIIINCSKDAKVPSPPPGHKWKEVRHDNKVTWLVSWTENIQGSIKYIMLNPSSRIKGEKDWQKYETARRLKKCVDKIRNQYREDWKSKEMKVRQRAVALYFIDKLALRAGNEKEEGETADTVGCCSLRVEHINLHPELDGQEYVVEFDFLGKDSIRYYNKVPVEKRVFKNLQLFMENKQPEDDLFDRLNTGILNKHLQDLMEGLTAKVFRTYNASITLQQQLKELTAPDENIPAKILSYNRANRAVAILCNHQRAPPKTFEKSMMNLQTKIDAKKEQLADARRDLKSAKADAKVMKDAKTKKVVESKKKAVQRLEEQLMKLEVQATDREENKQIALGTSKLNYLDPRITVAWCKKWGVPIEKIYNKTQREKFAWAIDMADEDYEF
# Procedure, shortened: (§1)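 Enzyme preincubated with compound before DNA addition; reaction run 30 min at 37 °C and stopped with SDS. Products resolved on 1% agarose, stained with ethidium bromide, quantified by densitometry.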
# SAS = assay: Cytotoxicity against human SAS cells after 48 hrs by MTT assay; assay type: functional
# Procedure, shortened: (§2)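 Cells grown in DMEM with 10% FBS at 37 °C and 5% CO2, seeded at 5 × 10^3 per well and allowed 24 h before drug. Serial dilutions from DMSO stocks applied for 48 h. MTT (2 mg/mL in PBS) added for 2 h, formazan dissolved in DMSO, absorbance read at 570 nm. GI50 interpolated by linear regression from at least three points in the 20-80% range; three independent experiments.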
# HeLa = assay: Cytotoxicity against human HeLa cells after 48 hrs by MTT assay; assay type: functional; procedure, shortened: as §2
# [3] = Oral bioavailability in CD1 mouse at 20 mg/ kg, po; assay type: ADME, organism-based; conditions: in vivo
# Procedure, shortened: (§3)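 Male CD-1 (Crl.) mice, 22-24 g, fasted 4 h before dosing; single oral gavage of 20 mg/kg as a suspension in 0.5% methylcellulose/water, 10 mL/kg. Cardiac-puncture plasma (K-EDTA) taken predose to 27 h, three mice per time point; LC-MS/MS quantification.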
# Detroit 551 [4] = assay: Selectivity index, ratio of IC50 for human Detroit 551 cells to IC50 for human A549 cells; assay type: functional
# Mus musculus [5] = assay: Toxicity to BALB/c mouse assessed as survival rate at 10 mg/kg, iv; assay type: organism-based; parameters: dose 10 mg/kg, route intravenous; conditions: in vivo
# Procedure, shortened: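 Balb/C athymic nude mice (6-8 weeks, ~20 g) bearing subcutaneous BT483 breast xenografts (0.5 × 10^6 cells). Treatment began at ~500 mm3 tumour volume: cosolvent formulation diluted in 5% dextrose, iv at 10 or 20 mg/kg once daily for 14 days; controls received vehicle. 3 animals per group. Survival was assessed by Kaplan-Meier analysis at study end, p < 0.05.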
# DNA topoisomerase 1 = biological target: T2, DNA topoisomerase 1 (Homo sapiens, UniProt P11387); assay: Inhibition of human topoisomerase 1 assessed as decrease in pBR322 mobility on agarose gel by electrophoresis; procedure, shortened: as §1
# T2 sequence (P11387 whole entry): T1 sequence (whole entry)
# Mus musculus [6] = assay: Toxicity to BALB/c mouse assessed as change in glutamic pyruvate transaminase at 20 mg/kg, iv; assay type: organism-based; parameters: dose 20 mg/kg, route intravenous; conditions: in vivo
# Procedure, shortened: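 BALB/c mice, 3 per group, randomized by body weight (stratified). Dosed iv via tail vein at 10, 20 or 40 mg/kg in PEG 400/ethanol/water (20/20/60), once every 3 days for 2 weeks; solvent controls. Weighed throughout. After a 24 h fast, heart blood was drawn under ether; GOT, GPT, BUN and creatinine were measured on an analyzer. Liver and kidney taken for H&E.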
# [7] = Cmax in CD1 mouse at 20 mg/ kg, po; assay type: ADME, organism-based; parameters: dose 20 mg/ kg, route oral; conditions: in vivo; procedure, shortened: as §3
smiles,measurement,setting,value
COc1ccc2c(c1)/C(=N\OCCN1CCCC1)c1c-2c(O)nc2ccccc12,RatioGI50,Detroit 551 [1],6.8
same,inhibition,[2],71%
same,GI50,SAS,840 nM
same,GI50,HeLa; read-out: GI50,230 nM
same,GI50,HeLa; read-out: pGI50 (converted),229 nM
same,bioavailability,[3],10.9%
same,RatioGI50,Detroit 551 [4],13.98
same,Activity,Mus musculus [5],Non-toxic
same,IC50,DNA topoisomerase 1,3.76 µM
same,Activity,Mus musculus [6],Non-toxic
same,Cmax,[7],63 ng/mL
